For 23 compounds, Activity, MIC and IC50 results are on record in ChEMBL document CHEMBL3286182, “4-aminoquinolone piperidine amides: noncovalent inhibitors of DprE1 with long residence time and potent antimycobacterial activity” (J Med Chem, 2014).

Broadly, the MIC is the lowest concentration found to suppress growth. A low value points to greater potency. By IC50 is commonly meant the concentration at which inhibition is half-maximal.

Converted amounts (≈) assume the structure as drawn. The source made the active and inactive calls. The rule behind the calls is not given here.

Assay [1] deals with Pseudomonas aeruginosa. Nature of the assay: Antimicrobial activity against Pseudomonas aeruginosa ARC545 at 100 uM. Type of assay: functional, organism-based. The method in brief: (§1)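 Nonmycobacterial panel of Candida albicans, Gram-negative and Gram-positive pathogens.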
The subject of assay [2] is Mycobacterium tuberculosis. The assay can be described thus: Antimycobacterial activity against Mycobacterium tuberculosis H37Rv after 5 days by standard microdilution method. The assay is classed as functional. Conditions: 120 h.
Assay [3] relates to Escherichia coli. The assay can be described thus: Antimicrobial activity against Escherichia coli ARC523 at 100 uM. Type of assay: functional, organism-based. Put shortly: as §1
A further assay relates to Candida albicans. The assay can be described thus: Antimicrobial activity against Candida albicans ARC527 at 100 uM. Type of assay: functional, organism-based. The method in brief:
as §1

In another assay the test system is Klebsiella pneumoniae. The assay can be described thus: Antimicrobial activity against Klebsiella pneumoniae ARC1865 at 100 uM. Type of assay: functional, organism-based. The method in brief:
as §1

Assay [4] relates to Mycolicibacterium smegmatis. Nature of the assay: Antimicrobial activity against Mycobacterium smegmatis mc2155 at 100 uM. Type of assay: functional, organism-based. Conditions: str. MC2 155.
A further assay deals with Staphylococcus aureus. Nature of the assay: Antimicrobial activity against Staphylococcus aureus ARC517 at 100 uM. The assay is classed as functional, organism-based. Put shortly: as §1
Assay [5] can be described thus: Inhibition of Mycobacterium smegmatis recombinant DprE1 using farnesylphosphoryl-beta-D-ribofuranose as substrate assessed as conversion of amplex red to resorufin after 30 mins. Details: species or system Mycolicibacterium smegmatis. Put shortly:
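Msm DprE1 (thioredoxin-6His fusion of Msm Rv3790) at 75 nM, preincubated 30 min with 10 μM FAD. Buffer: 50 mM glycylglycine pH 8.5, 200 mM potassium glutamate, 0.002% Brij-35, 2% DMSO, 25 °C. Started with 300 μM farnesylphosphoryl-β-D-ribofuranose, 0.01 mg/mL HRP and 50 μM Amplex Red.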

The test system of assay [6] is Mycolicibacterium smegmatis. Nature of the assay: Antimicrobial activity against Mycobacterium smegmatis ATCC 607 at 100 uM. Type of assay: functional, organism-based.
For assay [7], the system named is Escherichia coli. Nature of the assay: Antimicrobial activity against Escherichia coli ARC524 at 100 uM. The assay is classed as functional, organism-based. Put shortly:
as §1

The next assay relates to Streptococcus pneumoniae. The assay can be described thus: Antimicrobial activity against Streptococcus pneumoniae ARC548 at 100 uM. Type of assay: functional, organism-based. The method in brief: as §1
Assay [8] has as its system Mycobacterium tuberculosis. Nature of the assay: Antimycobacterial activity against Mycobacterium tuberculosis H37Rv under hypoxic condition after 6 days by resazurin assay. Type of assay: functional.
For assay [9], the system named is Pseudomonas aeruginosa. Nature of the assay: Antimicrobial activity against Pseudomonas aeruginosa ARC546 at 100 uM. The assay is classed as functional, organism-based. The method in brief:
as §1

The test system of assay [10] is Haemophilus influenzae. Nature of the assay: Antimicrobial activity against Haemophilus influenzae ARC158 at 100 uM. Type of assay: functional, organism-based. The method in brief:
as §1

The subject of assay [11] is Haemophilus influenzae. The assay can be described thus: Antimicrobial activity against Haemophilus influenzae ARC446 at 100 uM. Type of assay: functional, organism-based. The method in brief: as §1

As to `Cc1onc(C(=O)N2CCC(Nc3cc(=O)[nH]c4cc(F)c(F)cc34)CC2)c1C`, the result (in the assay on Pseudomonas aeruginosa [1]; with Escherichia coli [3]; in the assay on Candida albicans; in the assay on Klebsiella pneumoniae; in assay [4]; with Staphylococcus aureus) was inactive. For the same compound, the outcome (in [6]; in the assay with Escherichia coli [7]; with Streptococcus pneumoniae; in assay [8]; in the assay with Pseudomonas aeruginosa [9]; in the assay with Haemophilus influenzae [10]) was inactive. Moreover, in the assay with Haemophilus influenzae [11], the outcome was inactive. The compound further registered an MIC in assay [2] of 0.2 µM (≈ 0.0805 µg/mL). Also, in [5], the IC50 came out at 18 nM.

Consider `CCn1ncc(C(=O)N2CCC(Nc3cc(=O)[nH]c4ccc(F)cc34)CC2)c1Cl`, for which the outcome (in the assay with Pseudomonas aeruginosa [1]; with Escherichia coli [3]; with Candida albicans; in the assay with Klebsiella pneumoniae; in assay [4]; in the assay on Staphylococcus aureus) was inactive. The result (in [6]; in the assay with Escherichia coli [7]; with Streptococcus pneumoniae; in [8]; in the assay with Pseudomonas aeruginosa [9]; in the assay on Haemophilus influenzae [10]) was inactive. In addition, the outcome in the assay with Haemophilus influenzae [11] was inactive. Further, in assay [2], the minimal inhibitory concentration (MIC) was determined as 12.5 µM (≈ 5.22 µg/mL). The IC50 in [5] stood at 45 nM.

As to `Cn1ncc(C(=O)N2[C@@H]3CC[C@H]2C[C@@H](Nc2cc(-c4ccccc4)[nH]c(=O)c2)C3)c1Cl`, inhibition of growth in [2] (MIC) required 1.6 µM (≈ 0.701 µg/mL). In addition, the IC50 in assay [5] is 53 nM.

The compound `Cn1ncc(C(=O)N2[C@@H]3CC[C@H]2C[C@H](Nc2cc(=O)[nH]c4ccc(F)cc24)C3)c1Cl` displayed an MIC in [2] of over 200 µM. Besides, the 50% inhibitory concentration (IC50) in assay [5] is 43000 nM.

In the case of `Cn1ncc(C(=O)N2CCC(Nc3cc(=O)[nH]c4ccc(F)cc34)CC2)c1C(F)(F)F`, the outcome (in the assay with Pseudomonas aeruginosa [1]; with Escherichia coli [3]; with Candida albicans; with Klebsiella pneumoniae; in assay [4]; in the assay on Staphylococcus aureus) was inactive. The result (in [6]; in the assay with Escherichia coli [7]; in the assay on Streptococcus pneumoniae; in assay [8]; in the assay with Pseudomonas aeruginosa [9]; in the assay on Haemophilus influenzae [10]) was inactive. Moreover, the result with Haemophilus influenzae [11] was inactive. The compound further displayed an MIC in [2] of 6.2 µM (≈ 2.71 µg/mL). In addition, the IC50 in assay [5] was 21 nM.

Compound `Cn1ncc(C(=O)N2CCC(Nc3cc(-c4ccccc4)[nH]c(=O)c3)CC2)c1Cl` showed an MIC in assay [2] of 50 µM (≈ 20.6 µg/mL). Besides, in assay [5], the IC50 was determined as 3000 nM.

As for `Cc1c(C(=O)N2CCC(Nc3cc(=O)[nH]c4ccc(F)cc34)CC2)nnn1C`, the result (in the assay on Pseudomonas aeruginosa [1]; in the assay on Escherichia coli [3]; in the assay with Candida albicans; in the assay on Klebsiella pneumoniae; in assay [4]; in the assay on Staphylococcus aureus) was inactive. The result (in assay [6]; with Escherichia coli [7]; with Streptococcus pneumoniae; in assay [8]; in the assay on Pseudomonas aeruginosa [9]; in the assay on Haemophilus influenzae [10]) was inactive. In addition, the result in the assay with Haemophilus influenzae [11] was inactive. The compound further gave an MIC in assay [2] of 3.5 µM (≈ 1.35 µg/mL). The IC50 in assay [5] was 11 nM.

In the case of `Cn1ncc(C(=O)N2CCC(Nc3n[nH]c4ccc(F)cc34)CC2)c1Cl`, in [2], the MIC was over 100 µM. Also, the IC50 in [5] was 113 nM.

For the compound `Cn1cc(C(=O)N2CCC(Nc3cc(=O)[nH]c4ccccc34)CC2)cn1`, the outcome (in the assay on Pseudomonas aeruginosa [1]; in the assay with Escherichia coli [3]; in the assay on Candida albicans; in the assay with Klebsiella pneumoniae; in [4]; in the assay with Staphylococcus aureus) was inactive. Moreover, the outcome (in assay [6]; in the assay with Escherichia coli [7]; with Streptococcus pneumoniae; in assay [8]; with Pseudomonas aeruginosa [9]; with Haemophilus influenzae [10]) was inactive. In addition, the result with Haemophilus influenzae [11] was inactive. The compound also showed an MIC in assay [2] of 140 µM (≈ 49.2 µg/mL). In addition, in assay [5], the concentration for half-maximal inhibition (IC50) amounted to 2200 nM.

In turn, `Cn1ncc(C(=O)N2CCC(Nc3cnnc4ccccc34)CC2)c1Cl` displayed an MIC in assay [2] of over 200 µM. Moreover, in [5], the IC50 was over 10000 nM.

Consider `Cc1onc(C(=O)N2CCC(Nc3cc(=O)[nH]c4ccc(F)cc34)CC2)c1C`, for which the result (in the assay on Pseudomonas aeruginosa [1]; in the assay with Escherichia coli [3]; in the assay with Candida albicans; in the assay with Klebsiella pneumoniae; in assay [4]; with Staphylococcus aureus) was inactive. The result (in [6]; in the assay with Escherichia coli [7]; with Streptococcus pneumoniae; in assay [8]; in the assay with Pseudomonas aeruginosa [9]; in the assay on Haemophilus influenzae [10]) was inactive. Besides, the outcome in the assay on Haemophilus influenzae [11] was inactive. Besides, the MIC in [2] was 6.2 µM (≈ 2.38 µg/mL). Moreover, in [5], the IC50 was under 6 nM.

As for `Cn1ncc(C(=O)N2CCC(Oc3cc(=O)[nH]c4ccccc34)CC2)c1Cl`, the result (with Pseudomonas aeruginosa [1]; in the assay on Escherichia coli [3]; in the assay on Candida albicans; with Klebsiella pneumoniae; in assay [4]; with Staphylococcus aureus) was inactive. Moreover, the outcome (in [6]; in the assay on Escherichia coli [7]; with Streptococcus pneumoniae; in assay [8]; in the assay on Pseudomonas aeruginosa [9]; in the assay on Haemophilus influenzae [10]) was inactive. Also, in the assay with Haemophilus influenzae [11], the outcome was inactive. Moreover, inhibition of growth in assay [2] (MIC) required 50 µM (≈ 19.3 µg/mL). Moreover, the IC50 in assay [5] was determined as 8000 nM.

For `COc1cc(NC2CCN(C(=O)c3cnn(C)c3Cl)CC2)c2ccccc2n1`, the MIC in assay [2] was over 200 µM. The 50% inhibitory concentration (IC50) in assay [5] stood at 78000 nM.

On to `Cn1ncc(C(=O)N2CCC(Nc3cc(=O)[nH]c4c(F)c(F)ccc34)CC2)c1Cl`, for which the result (with Pseudomonas aeruginosa [1]; in the assay on Escherichia coli [3]; in the assay with Candida albicans; in the assay with Klebsiella pneumoniae; in assay [4]; in the assay with Staphylococcus aureus) was inactive. For the same compound, the outcome (in assay [6]; with Escherichia coli [7]; in the assay with Streptococcus pneumoniae; in [8]; in the assay on Pseudomonas aeruginosa [9]; in the assay on Haemophilus influenzae [10]) was inactive. Also, the outcome with Haemophilus influenzae [11] was inactive. For the same compound, inhibition of growth in [2] (MIC) required 1.6 µM (≈ 0.675 µg/mL). Also, the IC50 in [5] is 9 nM.

`Cn1ncc(C(=O)N2[C@@H]3CC[C@H]2C[C@@H](Nc2cc(=O)n(C)c4cc(F)c(F)cc24)C3)c1Cl`: the MIC in assay [2] stood at 0.12 µM (≈ 0.0554 µg/mL). For the same compound, the IC50 in assay [5] came out at 8 nM.

In assay [2], `Cn1ncc(C(=O)N2[C@@H]3CC[C@H]2C[C@@H](Nc2cc(=O)n(C)c4ccc(F)cc24)C3)c1Cl` came in with an MIC of 0.25 µM (≈ 0.111 µg/mL). The IC50 in assay [5] turned out to be 12 nM.

The compound `Cn1ncc(C(=O)N2[C@@H]3CC[C@H]2C[C@@H](Nc2cc(=O)[nH]c4cc(F)c(F)cc24)C3)c1Cl` yielded an MIC in assay [2] of 0.06 µM (≈ 0.0269 µg/mL). Besides, in assay [5], the IC50 stood at 9 nM.

For `CCn1c(=O)cc(NC2CCN(C(=O)c3cnn(C)c3Cl)CC2)c2ccccc21`, the outcome (with Pseudomonas aeruginosa [1]; with Escherichia coli [3]; in the assay on Candida albicans; in the assay on Klebsiella pneumoniae; in assay [4]; in the assay with Staphylococcus aureus) was inactive. For the same compound, the outcome (in assay [6]; in the assay on Escherichia coli [7]; in the assay on Streptococcus pneumoniae; in assay [8]; in the assay with Pseudomonas aeruginosa [9]; with Haemophilus influenzae [10]) was inactive. Also, the outcome in the assay on Haemophilus influenzae [11] was inactive. The compound also came in with a minimum inhibitory concentration (MIC) in assay [2] of over 100 µM. Moreover, in assay [5], the IC50 was over 100000 nM.

Take `C[C@H]1C[C@H](Nc2cc(=O)[nH]c3ccccc23)CCN1C(=O)c1cnn(C)c1Cl`: the minimal inhibitory concentration (MIC) in [2] is 12.5 µM (≈ 5 µg/mL). Moreover, the IC50 in assay [5] was found to be 26 nM.

In the case of `Cn1ncc(C(=O)N2CCC(Nc3cc(=O)[nH]c4ccccc34)C2)c1Cl` (stereo not drawn), the MIC in assay [2] is over 200 µM. Besides, in [5], the IC50 is 4700 nM.

Consider `C[C@H]1C[C@@H](Nc2cc(=O)[nH]c3ccccc23)CCN1C(=O)c1cnn(C)c1Cl`, for which the MIC in [2] is over 200 µM. In addition, the 50% inhibitory concentration (IC50) in assay [5] was over 10000 nM.

`Cn1ncc(C(=O)N2CC(Nc3cc(=O)[nH]c4ccccc34)C2)c1Cl` returned an MIC in [2] of 50 µM (≈ 17.9 µg/mL). For the same compound, the IC50 in [5] is 1800 nM.

In assay [2], `Cc1onc(C(=O)N2[C@@H]3CC[C@H]2C[C@@H](Nc2cc(=O)[nH]c4cc(F)c(F)cc24)C3)c1C` came in with an MIC of 0.06 µM (≈ 0.0257 µg/mL). Further, in assay [5], the half-maximal inhibitory concentration (IC50) was 7 nM.
